In PMC8489566 (ACS nano, 2020):

Legend:
human THP-1 macrophages = assay type: cell-based
[1] = system: mouse-derived J774A.1 macrophages; assay type: cell-based
Summary of the method: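 J774A.1 macrophages plated 24 h in RPMI with 10% FBS, then treated with test compound (20 nM, 1 μM or 50 μM) for 1 h at 37 °C and washed; positive control was 5 μg/mL rat anti-mouse SIRPα. Human RBCs were EDTA-washed, opsonized with 20 μg/mL rabbit anti-RBC IgG (1 h, RT), and PKH26-labelled. They were added at 10:1 for 1 h at 37 °C, then fixed and Hoechst-stained for fluorescence imaging.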

SIRPα = test: CD47-Fc inhibition assay; assay type: binding, human; conditions: THP-1 macrophages, 1 μM or 50 μM peptide 1 h, Fc-receptor blockade, 2 μg/mL CD47-Fc, anti-Fc fluorescence, n = 2 sets of triplicates

## nS-wt: CD47's eight amino acid binding loop, wild-type nano-Self peptide, C-terminal amide
Human THP-1 macrophages; 50 μM peptide, opsonized RBCs
  phagocytosis levels at maximum peptide concentration: well above those for nS-X and nS-XX controls
Human THP-1 macrophages; maximum peptide concentration (50 μM), anti-RBC ~133 nM, n = 3
  macrophages that internalize opsonized RBCs, peptide combined with anti-RBC: ~ 30%
Human THP-1 macrophages; saturating peptide, opsonized RBCs
  phagocytosis compared with anti-CD47: gives the same result as anti-CD47
[1]; J774A.1 macrophages, opsonized RBCs, high concentrations (50 μM)
  phagocytosis by mouse macrophages: matches anti-CD47 blockade effects
[1]; weaker in mouse than in human macrophages
  effective activity in the mouse macrophage assay relative to the human assay: ~ 100 fold
SIRPα
  level of inhibition of CD47-Fc binding to macrophages: inhibited
